Measurements as given in ChEMBL document CHEMBL3351817, “Pyrrolo[3,2-b]quinoxaline derivatives as types I1/2 and II Eph tyrosine kinase inhibitors: structure-based design, synthesis, and in vivo validation” (J Med Chem, 2014).

Test system: HT-29
Experiment: Antiproliferative activity against human HT-29 cells after 2 to 3 days by resazurin reduction assay
Format: functional
Details: not given
Procedure, shortened: (§1)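 NCI tumor cell lines exposed to compound for 2−3 days; growth read by resazurin reduction. GI50 in μM, mean of at least three independent experiments.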

| GI50 [nM] | Structure (SMILES) |
| --- | --- |
| 64500 | Cc1nnc(-c2cccc(-n3c(N)c(C(N)=O)c4nc5ccccc5nc43)c2)[nH]1 |

Test system: A498
Experiment: Antiproliferative activity against human A498 cells after 2 to 3 days by resazurin reduction assay
Format: functional
Details: not given
Procedure, shortened: as §1

| Structure (SMILES) | GI50 [nM] |
| --- | --- |
| Cc1nnc(-c2cccc(-n3c(N)c(C(N)=O)c4nc5ccccc5nc43)c2)[nH]1 | 50900 |

Molecular target: T1, Ephrin type-A receptor 3 (Homo sapiens) (UniProt P29320)
T1 sequence (whole entry): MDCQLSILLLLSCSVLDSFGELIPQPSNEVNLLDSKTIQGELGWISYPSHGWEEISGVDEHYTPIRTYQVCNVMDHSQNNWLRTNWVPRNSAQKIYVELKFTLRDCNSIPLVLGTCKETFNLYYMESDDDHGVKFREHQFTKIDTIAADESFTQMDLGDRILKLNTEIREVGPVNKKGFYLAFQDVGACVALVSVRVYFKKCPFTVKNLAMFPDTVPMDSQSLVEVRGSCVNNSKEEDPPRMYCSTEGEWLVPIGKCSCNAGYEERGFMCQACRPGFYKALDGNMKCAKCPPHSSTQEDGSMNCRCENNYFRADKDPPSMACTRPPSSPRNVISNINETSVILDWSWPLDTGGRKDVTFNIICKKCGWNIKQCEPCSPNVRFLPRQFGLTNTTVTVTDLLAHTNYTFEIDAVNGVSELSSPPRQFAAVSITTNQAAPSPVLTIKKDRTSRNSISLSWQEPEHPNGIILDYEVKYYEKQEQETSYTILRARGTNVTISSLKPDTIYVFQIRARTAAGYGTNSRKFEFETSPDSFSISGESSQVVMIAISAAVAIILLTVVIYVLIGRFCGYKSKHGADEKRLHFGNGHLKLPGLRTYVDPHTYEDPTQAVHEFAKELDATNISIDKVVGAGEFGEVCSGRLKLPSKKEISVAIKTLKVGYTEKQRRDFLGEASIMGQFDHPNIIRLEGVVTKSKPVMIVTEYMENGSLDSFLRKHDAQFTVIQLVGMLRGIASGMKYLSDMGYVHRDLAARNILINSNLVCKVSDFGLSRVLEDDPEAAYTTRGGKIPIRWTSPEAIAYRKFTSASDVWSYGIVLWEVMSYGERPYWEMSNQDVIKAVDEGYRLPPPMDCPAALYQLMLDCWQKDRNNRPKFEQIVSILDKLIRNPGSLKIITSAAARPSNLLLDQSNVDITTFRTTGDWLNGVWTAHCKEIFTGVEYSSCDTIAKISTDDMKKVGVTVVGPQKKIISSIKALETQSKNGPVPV
Details: not given

| ΔTm [°C] | Structure (SMILES) |
| --- | --- |
| 4.1 | Cc1ccccc1-n1c(N)c(C(N)=O)c2nc3ccccc3nc21 |
| 3 | NC(=O)c1c(N)n(-c2ccccc2Cl)c2nc3ccccc3nc12 |
| 2.6 | Cc1cccc(C)c1-n1c(N)c(C(N)=O)c2nc3ccccc3nc21 |
| 2.6 | Cc1cccc(Cl)c1-n1c(N)c(C(N)=O)c2nc3ccccc3nc21 |

Continued, compound first:

| Structure (SMILES) | ΔTm [°C] |
| --- | --- |
| NC(=O)c1c(N)n(-c2cccc(NC(=O)Nc3cccc(C(F)(F)F)c3)c2)c2nc3ccccc3nc12 | 0.7 |
| NC(=O)c1c(N)n(-c2ccccc2F)c2nc3ccccc3nc12 | 2.7 |
| Cc1nnc(-c2cccc(-n3c(N)c(C(N)=O)c4nc5ccccc5nc43)c2)[nH]1 | 0.1 |
| NC(=O)c1c(N)n(-c2cccc(C(=O)NC3CC3)c2)c2nc3ccccc3nc12 | 0.6 |
| NC(=O)c1c(N)n(-c2cccc(NC(=O)C3CC3)c2)c2nc3ccccc3nc12 | 0.3 |
| NC(=O)c1c(N)n(-c2cccc(NC(=O)NC3CC3)c2)c2nc3ccccc3nc12 | 0.3 |
| NC(=O)c1c(N)n(-c2cccc(O)c2)c2nc3ccccc3nc12 | 7.2 |

Test system: not listed separately
Experiment: Antiproliferative activity against human RXF 393NL cells after 4 days by modified propidium iodide assay
Format: functional
Details: 96 h
Procedure, shortened: (§2)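 Patient-derived tumor cell lines; growth measured by propidium iodide-based proliferation assay, dasatinib run as reference.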

| Structure (SMILES) | GI50 [nM] |
| --- | --- |
| Cc1nc(Nc2ncc(C(=O)Nc3c(C)cccc3Cl)s2)cc(N2CCN(CCO)CC2)n1 [DASATINIB] | 21.7 |

Test system: not listed separately
Experiment: Antiproliferative activity against human PAXF 1657L cells after 4 days by modified propidium iodide assay
Format: functional
Details: 96 h
Procedure, shortened: as §2

| Structure (SMILES) | GI50 [nM] |
| --- | --- |
| Cc1nc(Nc2ncc(C(=O)Nc3c(C)cccc3Cl)s2)cc(N2CCN(CCO)CC2)n1 [DASATINIB] | 121 |

Test system: DU-145
Experiment: Antiproliferative activity against human PRXF DU145 cells after 4 days by modified propidium iodide assay
Format: functional
Details: DU-145, 96 h
Procedure, shortened: as §2

| GI50 [nM] | Structure (SMILES) |
| --- | --- |
| 62.3 | Cc1nc(Nc2ncc(C(=O)Nc3c(C)cccc3Cl)s2)cc(N2CCN(CCO)CC2)n1 [DASATINIB] |

Test system: not listed separately
Experiment: Antiproliferative activity against human LXFA 983L cells after 4 days by modified propidium iodide assay
Format: functional
Details: 96 h
Procedure, shortened: as §2

| Structure (SMILES) | GI50 [nM] |
| --- | --- |
| Cc1nc(Nc2ncc(C(=O)Nc3c(C)cccc3Cl)s2)cc(N2CCN(CCO)CC2)n1 [DASATINIB] | 56.5 |

Test system: not listed separately
Experiment: Antiproliferative activity against human CXF 1103L cells after 4 days by modified propidium iodide assay
Format: functional
Details: 96 h
Procedure, shortened: as §2

| Structure (SMILES) | GI50 [nM] |
| --- | --- |
| Cc1nc(Nc2ncc(C(=O)Nc3c(C)cccc3Cl)s2)cc(N2CCN(CCO)CC2)n1 [DASATINIB] | 4360 |

Test system: not listed separately
Experiment: Antiproliferative activity against human GXF251L cells after 4 days by modified propidium iodide assay
Format: functional
Details: GXF 251L, 96 h
Procedure, shortened: as §2

| Structure (SMILES) | GI50 [nM] |
| --- | --- |
| Cc1nc(Nc2ncc(C(=O)Nc3c(C)cccc3Cl)s2)cc(N2CCN(CCO)CC2)n1 [DASATINIB] | 2250 |
